According to ChEMBL document CHEMBL3112517, “Identification of dihydrostilbenes in Pholidota chinensis as a new scaffold for GABAA receptor modulators” (Bioorg Med Chem, 2014):
Active and inactive are the calls of the source. No cut-off for these calls is given here.

Legend:
Format in all cases: cell-based
[1] = species: Rattus norvegicus; test: Allosteric modulation of rat GABAA alpha1beta2gamma2S receptor expressed in Xenopus laevis oocytes assessed as potentiation of GABA-induced chloride ion current at holding potential -70 mV at 100 uM by two-microelectrode voltage clamp assay relative to GABA-treated control
Summary of the method: (§1)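 Stage V–VI Xenopus laevis oocytes were injected with 50 nL of rat α1, β2 and γ2S cRNA mixed 1:1:10 (about 300–3000 pg/nL per subunit), stored at 18 °C in ND96, and recorded on days 1–5. Two-electrode clamp was at −70 mV in pH 7.4 HEPES bath. Compound was applied by fast perfusion with GABA EC3–10, in 1% DMSO final. Enhancement = I(GABA+Comp)/IGABA − 1.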

[2] = species: Rattus norvegicus; test: Modulation of rat GABAA alpha1beta2gamma2S receptor expressed in Xenopus laevis oocytes assessed as potentiation of EC5 to 10 GABA-induced chloride ion current at holding potential -70 mV at 1 uM by two-microelectrode voltage clamp assay relative to GABA-treated control
Summary of the method: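 Stage V–VI oocytes injected with rat α1, β2 and γ2S cRNAs (1:1:10), kept at 18 °C in ND96 and recorded 1–5 days later at −70 mV. Bath: 90 mM NaCl, 1 mM KCl, 1 mM MgCl2, 1 mM CaCl2, 5 mM HEPES, pH 7.4. Compound from 100 mM DMSO stock co-applied with GABA EC3–10 by fast perfusion, final DMSO 1%. Enhancement = I(GABA+comp)/IGABA − 1.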

[3] = species: Rattus norvegicus; test: Agonist activity rat GABAA alpha1beta2gamma2S receptor expressed in Xenopus laevis oocytes assessed as potentiation of GABA-induced chloride ion current at holding potential -70 mV at <100 uM compound treated prior to GABA challenge by two-microelectrode voltage clamp assay
[4] = species: Rattus norvegicus; test: Allosteric modulation of rat GABAA alpha1beta2gamma2S receptor expressed in Xenopus laevis oocytes assessed as potentiation of EC3 to 10 GABA-induced chloride ion current at holding potential -70 mV at 500 uM by two-microelectrode voltage clamp assay relative to GABA-treated control; summary of the method: as §1
[5] = (§2) Allosteric modulation of rat GABAA alpha1beta2gamma2S receptor expressed in Xenopus laevis oocytes assessed as potentiation of EC3 to 10 GABA-induced chloride ion current at holding potential -70 mV by two-microelectrode voltage clamp assay; summary of the method: as §1
[6] = species: Rattus norvegicus; test: as §2; summary of the method: as §1
[7] = species: Rattus norvegicus; test: Allosteric modulation of rat GABAA alpha1beta2gamma2S receptor expressed in Xenopus laevis oocytes assessed as potentiation of EC3 to 10 GABA-induced chloride ion current at holding potential -70 mV at 1 to 300 uM by two-microelectrode voltage clamp assay relative to GABA-treated control; summary of the method: as §1

Q: For `Oc1cc(O)cc(CCc2ccc(O)c(O)c2)c1`, which Activity [1] is on record?
A: 86.3%

Q: Which Activity [1] does the source give for `COc1ccc(/C=C/c2ccc(OC)cc2)cc1` here?
A: -24.8%

Q: Which Activity [1] does the source give for `Oc1ccc(CCc2cc(O)cc(O)c2)cc1` here?
A: 162%

Q: For `c1ccc(CC(c2ccccc2)c2ccccc2)cc1`, which Activity [1] is on record?
A: 51.6%

Q: Which Activity [1] does the source give for `C(=C\c1ccccc1)/c1ccccc1` here?
A: -11.3%

Q: With `CN1C(=O)CN=C(c2ccccc2)c2cc(Cl)ccc21` as the molecule, how does the Activity [2] read?
A: 231%

Q: With `C(=C/c1ccccc1)/c1ccccc1` as the molecule, how does the Activity [1] read?
A: 12.6%

Q: With `c1ccc(CCc2ccccc2)cc1` as the molecule, how does the Activity [1] read?
A: 8.3%

Q: For `COc1cc(O)cc(/C=C\c2cccc(O)c2)c1`, which Activity [3] is on record?
A: inactive

Q: What about the Imax [4] of the same molecule?
A: 787%

Q: And the EC50 [5]?
A: 176 µM

Q: What about the Activity [6] of the same molecule?
A: Dose-dependent effect

Q: And the Activity [1]?
A: 192%

Q: For `C(=C(c1ccccc1)c1ccccc1)c1ccccc1`, which Activity [1] is on record?
A: -7.3%

Q: With `COc1cc(CCc2ccc(OC)c(OC)c2)cc(OC)c1` as the molecule, how does the Activity [3] read?
A: inactive

Q: What about the Imax [7] of the same molecule?
A: 871%

Q: What about the EC50 [5] of the same molecule?
A: 20.2 µM

Q: What about the Activity [6] of the same molecule?
A: Dose-dependent effect

Q: And the Activity [1]?
A: 544%

Q: For `CC(=O)Oc1ccc(/C=C/c2cc(OC(C)=O)cc(OC(C)=O)c2)cc1`, which Activity [1] is on record?
A: 123%

Q: Which Activity [1] does the source give for `CC(=O)Oc1ccc(CCc2cc(OC(C)=O)cc(OC(C)=O)c2)cc1` here?
A: 228%

Q: Which Activity [1] does the source give for `COc1cc(/C=C/c2ccc(O)cc2)cc(OC)c1` here?
A: 212%

Q: For `Oc1ccc(/C=C/c2cc(O)cc(O)c2)cc1`, which Activity [1] is on record?
A: 122%

Q: For `Oc1cc(O)cc(CCc2ccc(O)cc2O)c1`, which Activity [1] is on record?
A: 44.1%

Q: Which Activity [1] does the source give for `COc1ccc(CCc2ccc(OC)cc2)cc1` here?
A: -20.9%

Q: For `COc1ccc(CCc2ccccc2F)cc1`, which Activity [1] is on record?
A: -16.8%

Q: Which Activity [1] does the source give for `Oc1cc(O)cc(/C=C/c2ccc(O)c(O)c2)c1` here?
A: -35.4%

Q: With `COc1cc(/C=C/c2ccc(OC)c(OC)c2)cc(OC)c1` as the molecule, how does the Activity [1] read?
A: 101%

Q: With `Br[C@H](c1ccccc1)[C@@H](Br)c1ccccc1` as the molecule, how does the Activity [1] read?
A: -12.9%

Q: With `Oc1cc(O)cc(/C=C/c2ccc(O)cc2O)c1` as the molecule, how does the Activity [1] read?
A: -19.7%

Q: Which Activity [1] does the source give for `COc1ccc(/C=C/c2ccccc2F)cc1` here?
A: -22.9%
